Reference: ChEMBL document CHEMBL1165943, “Design and synthesis of new anticancer pyrimidines with multiple-kinase inhibitory effect” (Bioorg Med Chem, 2010)
Where “and” joins values, the source holds several entries; their conditions need not be identical. Equal entries are not always repeated.

Experiments:
UO-31 [1] = experiment: Growth inhibition of human UO31 cells after 48 hrs by sulforhodamine B assay; format: functional, cell-based; conditions: UO-31, 48 h; for CC50: read-out: LC50 (the source's name)
Procedure, shortened: (§1)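 Cells grown in RPMI 1640 with 5% FBS and 2 mM L-glutamine, seeded at 5,000–40,000 cells/well according to doubling time. After 24 h, time-zero plates are TCA-fixed. Five concentrations (10-fold or ½log dilutions, DMSO stocks) are applied for 48 h at 37 °C, 5% CO₂. Cells are TCA-fixed, SRB-stained and read at 515 nm. IC₅₀ is taken from [(Ti−Tz)/(C−Tz)]×100 = 50.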

KM12 [2] = experiment: Cytotoxicity against human KM12 cells assessed as cell growth at 0.001 uM after 48 hrs by sulforhodamine B assay; format: functional; conditions: KM12, 48 h, read-out: Activity
SW-620 = experiment: Cytotoxicity against human SW620 cells assessed as cell growth at 0.001 uM after 48 hrs by sulforhodamine B assay; format: functional; conditions: SW-620, 48 h, read-out: Activity
SF-295 = experiment: Cytotoxicity against human SF295 cells assessed as cell growth at 0.001 uM after 48 hrs by sulforhodamine B assay; format: functional; conditions: SF-295, 48 h, read-out: Activity
LOX IMVI [3] = experiment: Cytotoxicity against human LOXIMVI cells assessed as cell growth at 0.001 uM after 48 hrs by sulforhodamine B assay; format: functional; conditions: read-out: Activity
ACHN = experiment: Cytotoxicity against human ACHN cells assessed as cell growth at 0.001 uM after 48 hrs by sulforhodamine B assay; format: functional; conditions: read-out: Activity
Procedure, shortened: (§2)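 Cells grown in RPMI 1640 with 5% FBS and 2 mM L-glutamine, seeded at 5,000–40,000 cells/well by doubling time. Time-zero plates TCA-fixed after 24 h. Five concentrations (10-fold or half-log dilutions from DMSO stock) added; 48 h at 37 °C, 5% CO2. Cold TCA fixation (final 10%, 60 min, 4 °C), 0.4% SRB stain, dye solubilized in 10 mM trizma base, A515.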

T47D = experiment: Cytotoxicity against human T47D cells assessed as cell growth at 0.001 uM after 48 hrs by sulforhodamine B assay; format: functional; conditions: read-out: Activity
HCT-116 = experiment: Cytotoxicity against human HCT116 cells assessed as cell growth at 100 nM after 48 hrs by sulforhodamine B assay; format: functional; conditions: HCT-116, 48 h, read-out: Activity
LOX IMVI [4] = experiment: Cytotoxicity against human LOXIMVI cells assessed as cell growth at 100 nM after 48 hrs by sulforhodamine B assay; format: functional; conditions: read-out: Activity
SK-OV-3 [5] = experiment: Cytotoxicity against human SKOV3 cells assessed as cell growth at 100 nM after 48 hrs by sulforhodamine B assay; format: functional; conditions: SK-OV-3, 48 h, read-out: Activity
HL-60(TB) = experiment: Cytotoxicity against human HL-60(TB) cells assessed as cell growth at 0.01 uM after 48 hrs by sulforhodamine B assay; format: functional; conditions: HL-60, 48 h, read-out: Activity
Procedure, shortened: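 Five-concentration HL-60(TB) test in RPMI 1640 with 5% FBS and 2 mM L-glutamine. Cells are plated at 5,000–40,000/well and a TCA-fixed time-zero plate is read at drug addition after 24 h. Drug is dissolved in DMSO and given as five 10-fold or ½log dilutions for 48 h at 37 °C, 5% CO2. Settled cells are fixed with TCA, stained with SRB and read at 515 nm.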

MOLT-4 = experiment: Cytotoxicity against human MOLT4 cells assessed as cell growth at 0.01 uM after 48 hrs by sulforhodamine B assay; format: functional; conditions: MOLT-4, 48 h, read-out: Activity
HT-29 = experiment: Cytotoxicity against human HT-29 cells assessed as cell growth at 10 uM after 48 hrs by sulforhodamine B assay; format: functional; conditions: HT-29, 48 h, read-out: Activity
MDA-MB-435 = experiment: Cytotoxicity against human MDA-MB-435 cells assessed as cell growth at 10 uM after 48 hrs by sulforhodamine B assay; format: functional; conditions: MDA-MB-435, 48 h, read-out: Activity
[6] = Cytotoxicity against human Hs 578T cells assessed as cell growth at 100 nM after 48 hrs by sulforhodamine B assay; format: functional; conditions: read-out: Activity
KM12 [7] = experiment: Cytotoxicity against human KM12 cells assessed as cell growth at 1 uM after 48 hrs by sulforhodamine B assay; format: functional; conditions: KM12, 48 h, read-out: Activity
SNB-19 [8] = experiment: Cytotoxicity against human SNB19 cells assessed as cell growth at 1 uM after 48 hrs by sulforhodamine B assay; format: functional; conditions: SNB-19, 48 h, read-out: Activity
OVCAR-5 = experiment: Cytotoxicity against human OVCAR5 cells assessed as cell growth at 0.01 uM after 48 hrs by sulforhodamine B assay; format: functional; conditions: OVCAR-5, 48 h, read-out: Activity
OVCAR-8 = experiment: Cytotoxicity against human OVCAR8 cells assessed as cell growth at 0.01 uM after 48 hrs by sulforhodamine B assay; format: functional; conditions: OVCAR-8, 48 h, read-out: Activity
SK-OV-3 [9] = experiment: Cytotoxicity against human SKOV3 cells assessed as cell growth at 0.01 uM after 48 hrs by sulforhodamine B assay; format: functional; conditions: SK-OV-3, 48 h, read-out: Activity
M14 = experiment: Cytotoxicity against human M14 cells assessed as cell growth at 1 uM after 48 hrs by sulforhodamine B assay; format: functional; conditions: M14, 48 h, read-out: Activity
SN12C = experiment: Cytotoxicity against human SN12C cells assessed as cell growth at 1 uM after 48 hrs by sulforhodamine B assay; format: functional; conditions: read-out: Activity
UO-31 [10] = experiment: Cytotoxicity against human UO31 cells assessed as cell growth at 1 uM after 48 hrs by sulforhodamine B assay; format: functional; conditions: UO-31, 48 h, read-out: Activity
BT-549 = experiment: Cytotoxicity against human BT549 cells assessed as cell growth at 1 uM after 48 hrs by sulforhodamine B assay; format: functional; conditions: BT-549, 48 h, read-out: Activity; procedure, shortened: as §2
MDA-MB-468 = experiment: Cytotoxicity against human MDA-MB-468 cells assessed as cell growth at 1 uM after 48 hrs by sulforhodamine B assay; format: functional; conditions: MDA-MB-468, 48 h, read-out: Activity
COLO 205 = experiment: Growth inhibition of human COLO205 cells after 48 hrs by sulforhodamine B assay; format: functional, cell-based; conditions: COLO 205, 48 h; for CC50: read-out: LC50 (the source's name)
Procedure, shortened: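 Five-dose SRB assay. Cells in RPMI 1640 with 5% FBS and 2 mM L-glutamine were seeded at 5,000–40,000 cells/well, with a TCA-fixed time-zero plate (Tz) taken at 24 h. Compound stocks were in DMSO, serially diluted 10-fold or ½-log to five concentrations, and incubated 48 h at 37 °C. Plates were stained with SRB and read at 515 nm. IC₅₀ was taken where [(Ti−Tz)/(C−Tz)]×100 = 50.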

SNB-19 [11] = experiment: Growth inhibition of human SNB19 cells after 48 hrs by sulforhodamine B assay; format: functional, cell-based; conditions: SNB-19, 48 h; for CC50: read-out: LC50 (the source's name); procedure, shortened: as §1
SNB-75 = experiment: Growth inhibition of human SNB75 cells after 48 hrs by sulforhodamine B assay; format: functional, cell-based; conditions: for CC50: read-out: LC50 (the source's name); procedure, shortened: as §1

CC(=O)Nc1cccc(-c2ccc(-c3ccnc(NC(=O)Nc4cc(C(F)(F)F)cc(C(F)(F)F)c4)n3)cn2)c1.Cl
GI50 (UO-31 [1]): 5.51 µM | IC50 (UO-31 [1]): 5.51 µM | TGI (UO-31 [1]): 23.2 µM | CC50 (UO-31 [1]): 61.7 µM | growth at 0.001 µM (KM12 [2]): 99% | growth at 0.001 µM (SW-620): 95% | growth at 0.001 µM (SF-295): 98% | growth at 0.001 µM (LOX IMVI [3]): 95% | growth at 0.001 µM (ACHN): 101% | growth at 0.001 µM (T47D): 89% | growth at 0.1 µM (HCT-116): 72% | growth at 0.1 µM (LOX IMVI [4]): 81% | growth at 0.1 µM (SK-OV-3 [5]): 94% | growth at 0.01 µM (HL-60(TB)): 90% | growth at 0.01 µM (MOLT-4): 90% | growth at 10 µM (HT-29): -64% | growth at 10 µM (MDA-MB-435): -27% | growth at 0.1 µM [6]: 97% | growth at 1 µM (KM12 [7]): -10% | growth at 1 µM (SNB-19 [8]): 29% | growth at 0.01 µM (OVCAR-5): 82% | growth at 0.01 µM (OVCAR-8): 96% | growth at 0.01 µM (SK-OV-3 [9]): 98% | growth at 1 µM (M14): -68% | growth at 1 µM (SN12C): 49% | growth at 1 µM (UO-31 [10]): 48% | growth at 1 µM (BT-549): 43% | growth at 1 µM (MDA-MB-468): -79% | GI50 (COLO 205): 11 µM | IC50 (COLO 205): 11 µM | TGI (COLO 205): > 100 µM | CC50 (COLO 205): > 100 µM | GI50 (SNB-19 [11]): 4.57 µM | IC50 (SNB-19 [11]): 4.57 µM | TGI (SNB-19 [11]): 17.8 µM | CC50 (SNB-19 [11]): 47.4 µM | GI50 (SNB-75; Homo sapiens, SNB-75, 48 h): 10.9 µM | IC50 (SNB-75; Homo sapiens, SNB-75, 48 h): 10.9 µM | TGI (SNB-75; Homo sapiens, SNB-75, 48 h): 30.5 µM | CC50 (SNB-75; Homo sapiens, SNB-75, 48 h): 85.8 µM

CC(=O)c1ccccc1-c1ccc(-c2ccnc(NC(=O)Nc3cc(N4CCOCC4)cc(C(F)(F)F)c3)n2)cn1
GI50 (UO-31 [1]): > 5.46 µM | IC50 (UO-31 [1]): > 100 µM | TGI (UO-31 [1]): > 100 µM | CC50 (UO-31 [1]): > 100 µM | growth at 0.001 µM (KM12 [2]): 103% | growth at 0.001 µM (SW-620): 98% | growth at 0.001 µM (SF-295): 93% | growth at 0.001 µM (LOX IMVI [3]): 104% | growth at 0.001 µM (ACHN): 97% | growth at 0.001 µM (T47D): 106% | growth at 0.1 µM (HCT-116): 86% | growth at 0.1 µM (LOX IMVI [4]): 90% | growth at 0.1 µM (SK-OV-3 [5]): 118% | growth at 0.01 µM (HL-60(TB)): 87% | growth at 0.01 µM (MOLT-4): 76% | growth at 10 µM (HT-29): 91% | growth at 10 µM (MDA-MB-435): 91% | growth at 0.1 µM [6]: 77% | growth at 1 µM (KM12 [7]): 86% | growth at 1 µM (SNB-19 [8]): 85% | growth at 0.01 µM (OVCAR-5): 100% | growth at 0.01 µM (OVCAR-8): 93% | growth at 0.01 µM (SK-OV-3 [9]): 113% | growth at 1 µM (M14): 9% | growth at 1 µM (SN12C): 64% | growth at 1 µM (UO-31 [10]): 82% | growth at 1 µM (BT-549): 21% | growth at 1 µM (MDA-MB-468): 109% | GI50 (COLO 205): > 63.2 µM | IC50 (COLO 205): > 100 µM | TGI (COLO 205): > 100 µM | CC50 (COLO 205): > 100 µM | GI50 (SNB-19 [11]): 9.04 µM | IC50 (SNB-19 [11]): 38.7 µM | TGI (SNB-19 [11]): > 100 µM | CC50 (SNB-19 [11]): > 100 µM | TGI (SNB-75): 100 µM and 27.5 µM | GI50 (SNB-75; Homo sapiens, SNB-75, 48 h): 38.7 µM | IC50 (SNB-75; Homo sapiens, SNB-75, 48 h): 5.35 µM | CC50 (SNB-75; Homo sapiens, SNB-75, 48 h): > 100 µM
